FXIa inh = blocks human coagulation factor XIa protease activity | inhibition, % at 5 µM | P03951 | 220,000 compounds, 0.14% hits | AID 798 | purified FXIa, Boc-Glu-Ala-Arg-AMC fluorogenic substrate;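 active = inhibition of at least 40%; inactive = inhibition below 40%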;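 also: fluorescence of freed AMC excited at 355 nm; 0% = enzyme without compound and 100% = no enzyme blank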
Target sequence (P03951 19-387 limits assumed): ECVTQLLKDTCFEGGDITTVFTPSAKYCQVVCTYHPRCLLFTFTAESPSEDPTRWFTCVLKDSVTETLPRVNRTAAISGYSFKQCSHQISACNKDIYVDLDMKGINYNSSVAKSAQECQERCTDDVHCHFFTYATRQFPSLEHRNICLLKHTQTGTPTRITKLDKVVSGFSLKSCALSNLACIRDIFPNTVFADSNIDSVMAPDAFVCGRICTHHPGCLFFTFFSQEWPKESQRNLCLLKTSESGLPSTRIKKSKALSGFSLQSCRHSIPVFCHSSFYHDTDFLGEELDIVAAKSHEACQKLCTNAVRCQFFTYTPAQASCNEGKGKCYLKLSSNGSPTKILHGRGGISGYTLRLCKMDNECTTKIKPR
Target sequence (P03951 388-625 limits assumed): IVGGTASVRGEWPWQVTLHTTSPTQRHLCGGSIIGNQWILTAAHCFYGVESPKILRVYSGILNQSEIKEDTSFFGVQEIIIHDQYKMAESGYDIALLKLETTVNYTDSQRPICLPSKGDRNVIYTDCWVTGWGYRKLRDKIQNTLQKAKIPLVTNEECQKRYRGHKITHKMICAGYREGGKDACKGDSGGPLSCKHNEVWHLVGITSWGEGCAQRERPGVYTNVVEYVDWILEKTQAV
KLK5 inh = kallikrein 5 (human) inhibition; Q9Y337; recombinant hK5, fluorogenic AMC substrate cleavage; inhibition, % at 5 µM; 210,000 compounds, 0.59% hits; AID 873;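 active = inhibition of 40% or more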;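 also: 0% = enzyme controls without compound and 100% = no-enzyme blanks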
FXIIa inh 1536 = factor XIIa (human) inhibition. purified FXIIa, Boc-QGR-AMC fluorogenic substrate, 2 h. AID 800. inhibition, % at 5 µM. 220,000 compounds, 0.3% hits; in the data active = inhibition above about 40%;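 also: 0% = enzyme with no compound and 100% = blank without enzyme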
Wee1 stabilizer = human Wee1 degradation inhibition, primary screen; HeLa Luc-Wee1K328M stability, luciferase luminescence; 100% = proteasome inhibitor MG132 effect; 220,000 compounds, 1.2% hits; reporter increase, % at 5 µM; P30291;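 active = activation above the mean of all tested compounds plus 3 SD, set per screening run, cut at about 8.8% in these data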;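 also: cells exposed to compound for 20 h before luminescence read; 0% = DMSO alone and 100% = MG132 at 30 µM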
Platelet DG rel = platelet dense granule release activity; human platelet-rich plasma, SFLLRN dense granule ATP release, luminescence; inhibition, %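 (compounds screened at 7.5 µM in platelet-rich plasma)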; 300,000 compounds, 0.22% hits; AID 1663;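 active = mean replicate score, as percent of positive control, at or above 50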
Thrombin inh = thrombin (human) inhibition. inhibition, % at 5 µM. P00734. 220,000 compounds, 0.26% hits. alpha-thrombin, Boc-VPR-AMC fluorogenic substrate cleavage. AID 1046;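 active = inhibition at or above 40%; inactive = inhibition below 40%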;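 also: 0% = enzyme with no compound and 100% = wells without enzyme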
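Material: Human alpha-thrombin protein | Buffer or medium: pH 7.5 Tris-saline with Tween 20 | Reagent: Boc-VPR-AMC substrate, 15 µM final | Schedule: Reaction at ambient temperature | Detection: AMC fluorescence at 355 nm excitation and 460 nm emission | Evaluation: Percent inhibition scaled between no-compound controls and no-enzyme blanks | Controls: no-compound enzyme wells and no-enzyme blanks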
Wee1 stab conf = confirmation of human Wee1 degradation inhibitors. shares compounds with Wee1 stabilizer. HeLa Luc-Wee1K328M degradation, luminescence; vehicle 0%, proteasome-blocked wells 100%. activation, % at 5 µM. 1,100 compounds, 4% hits. AID 1410; in the data active = activation above about 8.9%
Active calls of the source: *; · = no result shown. Hits are enriched below; roughly 1.8% of the tested compounds scored in any of these assays.

SMILES | FXIa inh | KLK5 inh | FXIIa inh 1536 | Wee1 stabilizer | Platelet DG rel | Thrombin inh | Wee1 stab conf
O=[N+]([O-])c1ccc(/C=C/c2ccncc2)cc1 | 8 | 9 | 14 | 18* | -7 | 6 | -1
O=C(NCCSc1ccccc1)c1ccc(CN2CCOCC2)cc1 | 1 | 2 | 8 | 15* | -17 | -2 | 6
CC(=O)c1cccc(NC(=O)c2cccc(S(=O)(=O)N3CCOCC3)c2)c1 | · | · | · | · | -1 | · | ·
CC(CCc1ccccc1)NC(=O)Cc1ccccc1 (stereo not drawn) | -7 | -5 | 4 | 1 | 0 | -10 | ·
Cc1ccccc1OCc1nc2ccccc2c(=O)n1/N=C/c1cn[nH]c1-c1ccccc1 | 3 | -16 | 14 | 11* | -13 | -6 | 6
O=C(CCc1ccccc1)Nc1ccc2c(c1)OCO2 | · | · | · | · | 4 | · | ·
CN(C)c1ccc(C(CNC(=O)c2ccccc2F)c2c[nH]c3ccccc23)cc1 (stereo not drawn) | 11 | 0 | 18 | 0 | 5 | -6 | ·
Cc1ccc(/C=N/NC(=O)c2ccc(OC3CCCC3)cc2)o1 | · | · | · | · | -2 | · | ·
O=C(Nc1cccnc1)c1sc2cccc(F)c2c1Cl | -2 | 0 | 7 | 15* | 8 | -6 | -1
COc1cccc2cc(-c3cn4ccc(C)cc4n3)c(=O)oc12 | · | · | · | 14* | -5 | · | 2
CCS(=O)(=O)c1ccc(C(=O)NC2CC2)c(Cl)c1Cl | 6 | -8 | 10 | 11* | -12 | 1 | 2
Cc1ccc(-c2[nH]nc3c2C(c2ccsc2)C(C#N)=C(N)O3)cc1 (stereo not drawn) | -6 | -3 | -3 | 2 | 7 | -5 | ·
CCOC(=O)c1cc(S(=O)(=O)N2CCC(C)CC2)cn1C | · | · | · | · | 0 | · | ·
C=CCNc1nc(N2CCCCC2)c(C#N)c2c1CN(Cc1ccccc1)CC2 | 7 | -30 | 17 | 1 | -8 | 1 | ·
CSCCC(NS(=O)(=O)c1ccc2ccccc2c1)C(=O)OCC(=O)c1ccc(C(C)C)cc1 (stereo not drawn) | 6 | -12 | 11 | 11* | -3 | -6 | -3
CSc1nccc(Oc2cncc(Cl)c2)n1 | -1 | -21 | 6 | 17* | 5 | -3 | -1
CC(C)Sc1nc(SCC(=O)O)c2c3c(sc2n1)COC(C)(C)C3 | 1 | -3 | 7 | 6 | 4 | -4 | ·
CCN1C(=O)C2(C(C(=O)c3cc4ccccc4o3)=C(O)C(=O)N2CCCN2CCOCC2)c2ccccc21 (stereo not drawn) | -1 | 4 | 3 | -3 | 7 | -9 | ·
CC(C)(C)c1ccc(OCc2ccc(C(=O)N3CCOCC3)o2)cc1 | -6 | -3 | 5 | 13* | -1 | -5 | 1
CCOc1ccccc1NC(=S)NCc1ccco1 | -2 | 45* | 18 | 12* | -1 | 17 | -1
C1CN(c2nc3nonc3nc2N2CCOCC2)CCO1 | · | · | · | · | 1 | · | ·
O=C(N/N=C/C1=Cc2ccccc2OC1)c1ccncc1 | 0 | 0 | 10 | 13* | 5 | 4 | -1
CN(CC(O)COc1ccccc1F)C1CCCCC1 (stereo not drawn) | 1 | 1 | 9 | 11* | -2 | 1 | 1
COc1ccc(/C=C/C(O)=C(\C#N)c2nnc(N3CCOCC3)n2-c2ccccc2)cc1OC | 0 | 4 | 6 | -2 | 5 | -2 | ·
Cc1cc(C)n2nc(Cc3ccccc3)nc2n1 | -3 | -18 | -4 | 0 | -3 | 9 | ·
SMILES | FXIa inh | KLK5 inh | FXIIa inh 1536 | Wee1 stabilizer | Platelet DG rel | Thrombin inh | Wee1 stab conf
Cc1c(Cl)cccc1NC(=O)CCCn1nc([N+](=O)[O-])cc1C | -4 | 1 | 8 | 15* | 0 | -7 | -3
O=C(N/N=C/c1ccc2ncccc2c1)c1ccco1 | -1 | -2 | · | 13* | 14 | -4 | -4
COc1ccc(CCC(C)NCCc2ccc(Cl)cc2Cl)cc1 (stereo not drawn) | · | · | · | · | 8 | · | ·
CC(C)CC(=O)NC(=S)Nc1ccc(NC(=O)c2cccs2)cc1 | 0 | -6 | 9 | 2 | -5 | -1 | ·
S=C(NCC1CCCO1)N1CCN(Cc2ccccc2)CC1 (stereo not drawn) | -5 | 0 | 5 | -3 | -4 | -16 | ·
O=c1cc(/C=C/c2ccccc2)oc2ccccc12 | -6 | 2 | 4 | 12* | 1 | -3 | 5
CCCOc1ccc(CNC(=S)N/N=C/c2ccc([N+](=O)[O-])cc2)cc1 | 5 | 7 | 13 | 0 | 0 | 0 | ·
COc1ccc(OCCn2c(=O)sc3ccccc32)cc1 | -2 | -6 | 8 | 13* | 0 | 0 | 1
Cc1nc(NNC(=O)c2ccc(Cl)cc2Cl)cc(-c2ccccc2)n1 | -1 | -192 | 6 | 11* | 9 | 6 | 1
Cc1cccc(NC(=O)c2ccc(NCC3CCCO3)c([N+](=O)[O-])c2)n1 (stereo not drawn) | -1 | -15 | 0 | 11* | 8 | 2 | 5
CCOc1ccc(S(=O)(=O)N2CCC(C(=O)NC3CCCCC3)CC2)cc1 | · | · | · | · | -4 | · | ·
Cc1ccc(-n2cccn2)c(CN2CCC(CO)(CCc3ccccc3)CC2)c1 | -2 | 2 | 9 | 18* | 1 | -3 | -1
Cc1ccc(Nc2c(-c3ccco3)nc3nc(C)cc(C)n23)cc1 | -3 | -5 | 3 | 31* | 1 | -12 | 0
Cc1ccccc1OCC(=O)N(CC(C)C)c1c(N)n(CC(C)C)c(=O)[nH]c1=O | -5 | -2 | 6 | 2 | 24 | 3 | ·
CCN(CC)c1ccc(C(=O)Nc2cccc(F)c2)cc1 | -4 | 2 | 13 | 14* | 5 | -4 | 5
CN(CC(O)COCc1ccccc1F)C1CCCCC1 (stereo not drawn) | 1 | 12 | 9 | -3 | 19 | -1 | ·
c1ccc(-n2cnnc2SCc2cn3ccsc3n2)cc1 | -9 | 2 | -2 | 13* | -2 | -1 | 1
COc1cc(C(=O)NC(=S)N(CCc2ccccc2)CCc2ccccc2)cc(OC)c1OC | 7 | -5 | 10 | 0 | 7 | 1 | ·
Cc1cc(/C=C(\C#N)C(=O)NC2CCCCCC2)c(C)n1C | -8 | -10 | 2 | 28* | 0 | -13 | 4
